This note sets out measurements from ChEMBL document CHEMBL1914327, “Unichiral 2-(2'-pyrrolidinyl)-1,4-benzodioxanes: the 2R,2'S diastereomer of the N-methyl-7-hydroxy analogue is a potent α4β2- and α6β2-nicotinic acetylcholine receptor partial agonist” (J Med Chem, 2011).

Calls of active or inactive are those of the source. The calls are words filed in the database; no cut-off is given here.

In experiment [1] the target is Neuronal acetylcholine receptor subunit alpha-7 (Rattus norvegicus, UniProt Q05941). Kind of experiment: Displacement of [125I]alpha-bungarotoxin from alpha7 nAChR in Sprague-Dawley rat cerebral cortex […]. It counts as tissue-based.
Neuronal acetylcholine receptor subunit alpha-7, sequence (Q05941 whole entry): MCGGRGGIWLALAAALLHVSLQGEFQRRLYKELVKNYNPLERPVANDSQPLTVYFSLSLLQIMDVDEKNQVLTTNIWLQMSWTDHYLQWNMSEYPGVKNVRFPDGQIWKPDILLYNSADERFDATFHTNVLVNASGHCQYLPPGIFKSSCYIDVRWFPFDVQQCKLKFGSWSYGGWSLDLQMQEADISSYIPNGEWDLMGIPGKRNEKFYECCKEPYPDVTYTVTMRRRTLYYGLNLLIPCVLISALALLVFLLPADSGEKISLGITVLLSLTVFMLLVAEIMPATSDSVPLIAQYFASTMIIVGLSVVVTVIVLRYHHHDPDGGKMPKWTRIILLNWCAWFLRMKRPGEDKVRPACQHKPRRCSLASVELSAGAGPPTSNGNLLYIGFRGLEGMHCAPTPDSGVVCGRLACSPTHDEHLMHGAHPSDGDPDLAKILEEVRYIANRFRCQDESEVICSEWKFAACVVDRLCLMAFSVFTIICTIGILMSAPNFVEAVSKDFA
Experiment [2] deals with T1, Neuronal acetylcholine receptor; alpha4/beta2 (Rattus norvegicus, UniProt P09483+P12390). Put plainly: Displacement of [3H]epibatidine from alpha4beta2 nAChR in Sprague-Dawley rat cerebral cortex by beta counting. It counts as tissue-based. The method, boiled down: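 Sprague-Dawley rat cortical membranes in Tris buffer pH 7 with protease inhibitors. Membranes first blocked with 1 μM α-bungarotoxin. Compound (10 pM to 10 mM) preincubated 30 min at rt, then 0.1 nM [3H]epibatidine (final) added overnight at 4 °C. Nonspecific binding defined with 100 nM unlabeled epibatidine. Filtered and beta counted. Ki from three independent experiments fitted by LIGAND.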
T1 sequence (P09483 whole entry): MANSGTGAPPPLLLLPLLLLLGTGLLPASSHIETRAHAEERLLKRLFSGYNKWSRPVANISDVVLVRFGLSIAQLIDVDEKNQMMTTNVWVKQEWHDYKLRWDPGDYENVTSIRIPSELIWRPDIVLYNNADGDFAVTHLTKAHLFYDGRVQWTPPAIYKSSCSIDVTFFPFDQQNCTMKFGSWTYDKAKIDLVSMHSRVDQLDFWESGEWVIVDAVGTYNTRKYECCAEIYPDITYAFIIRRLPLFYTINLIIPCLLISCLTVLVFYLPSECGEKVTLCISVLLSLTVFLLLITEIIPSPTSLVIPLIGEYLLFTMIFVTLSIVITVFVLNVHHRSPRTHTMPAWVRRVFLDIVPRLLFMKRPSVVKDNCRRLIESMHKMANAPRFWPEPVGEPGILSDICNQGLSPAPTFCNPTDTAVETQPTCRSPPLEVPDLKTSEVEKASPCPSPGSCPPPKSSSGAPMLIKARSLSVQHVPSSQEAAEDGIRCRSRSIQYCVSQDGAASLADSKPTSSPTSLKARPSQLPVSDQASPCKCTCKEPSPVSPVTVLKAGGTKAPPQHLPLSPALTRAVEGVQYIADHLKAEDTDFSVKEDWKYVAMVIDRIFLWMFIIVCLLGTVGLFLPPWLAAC
T1 sequence (P12390 whole entry): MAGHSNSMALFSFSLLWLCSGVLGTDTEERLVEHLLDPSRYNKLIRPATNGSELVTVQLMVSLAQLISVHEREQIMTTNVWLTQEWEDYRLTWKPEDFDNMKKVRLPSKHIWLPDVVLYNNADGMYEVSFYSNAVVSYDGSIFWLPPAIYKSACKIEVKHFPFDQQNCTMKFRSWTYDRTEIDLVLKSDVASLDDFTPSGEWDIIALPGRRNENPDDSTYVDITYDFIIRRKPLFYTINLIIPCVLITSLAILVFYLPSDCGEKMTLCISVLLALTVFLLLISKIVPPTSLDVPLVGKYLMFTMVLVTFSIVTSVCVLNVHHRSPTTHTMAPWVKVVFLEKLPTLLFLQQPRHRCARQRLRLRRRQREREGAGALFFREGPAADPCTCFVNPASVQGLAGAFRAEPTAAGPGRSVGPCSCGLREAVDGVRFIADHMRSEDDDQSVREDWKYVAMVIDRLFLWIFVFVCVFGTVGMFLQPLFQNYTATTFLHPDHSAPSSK

The target of experiment [3] is T2, Neuronal acetylcholine receptor; alpha4/beta2 (Rattus norvegicus) (UniProt P09483+P12390). Put plainly: Agonist activity at rat alpha4beta2 nAChR assessed as [3H]dopamine release from rat striatum by beta counting relative to 10 uM nicotine. It counts as functional. The method in brief: (§1)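 Rat striatal slices (150 μm) were preloaded for 30 min with 100 nM [3H]DA in Krebs buffer containing 10 μM pargyline, then washed with pargyline plus 0.5 μM nomifensine. Slices were exposed to agonist for 5 min at 37 °C. […] EC50/Emax came from nonlinear regression; six replicates, ≥3 experiments.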

The target of experiment [4] is T1, Neuronal acetylcholine receptor; alpha4/beta2. Kind of experiment: Agonist activity at rat alpha4beta2 nAChR assessed as [3H]dopamine release by beta counting. It counts as functional. The method in brief:
as §1

The target in experiment [5] is T3, Neuronal acetylcholine receptor subunit alpha-6/beta-3 (Rattus norvegicus) (UniProt P12391+P43143). Put plainly: Agonist activity at rat alpha6beta2 nAChR assessed as [3H]dopamine release from rat striatum by beta counting relative to 10 uM nicotine. It counts as functional.
The species entered for another experiment is Rattus norvegicus. Kind of experiment: Selectivity ratio of Ki for alpha7 nAChR in Sprague-Dawley rat cerebral cortex to Ki for alpha4beta2 nAChR in Sprague-Dawley rat cerebral cortex. It counts as tissue-based. The method, boiled down: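 Sprague-Dawley rat cortical membranes, with compound (10 pM–10 mM) preincubated 30 min at rt. α4β2 assay: membranes pretreated with 1 μM α-bungarotoxin, then 0.1 nM [3H]epibatidine overnight at 4 °C. α7 assay: 1 nM [125I]α-bungarotoxin overnight at rt. Ki values were from LIGAND fits of three experiments, and the ratio was taken from these Ki values.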

Experiment [6] concerns the target T3, Neuronal acetylcholine receptor subunit alpha-6/beta-3 (Rattus norvegicus). Put plainly: Partial agonist activity at alpha6beta2 nAChR in rat striatum assessed as decrease in [3H]dopamine release by beta counting in the presence of antagonist alphaconotoxin MII. It counts as functional, tissue-based.
Another experiment relates to HEK293. Kind of experiment: Selectivity ratio of Ki for human alpha3beta4 nAChR expressed in human HEK293 cells to Ki for alpha4beta2 nAChR in rat cerebral cortex. It counts as cell-based.
Experiment [7] addresses Neuronal acetylcholine receptor; alpha3/beta4 (Homo sapiens, UniProt P30926+P32297). Kind of experiment: Displacement of [3H]epibatidine from human alpha3beta4 nAChR expressed in human HEK293 cells by scintillation counting. It counts as cell-based. The method in brief:
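Membranes from HEK293 cells transiently transfected with α3 and β4 cDNAs (harvested at 48 h). Compound was preincubated for 5 min, then 0.25 nM [3H]epibatidine was added overnight at 4 °C in Tris buffer (pH 7) with BSA and no Tween. Nonspecific binding used 100 nM epibatidine. Ki was fitted from three experiments in triplicate.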

For experiment [8], the target named is T1, Neuronal acetylcholine receptor; alpha4/beta2. Put plainly: Partial agonist activity at Nicotinic acetylcholine alpha4beta2 receptor in rat striatum assessed as [3H]dopamine release by beta counting. It counts as functional, tissue-based. The method in brief: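 Rat striatal slices (150 μm) were preloaded for 30 min with 100 nM [3H]DA in Krebs buffer containing 10 μM pargyline, then washed with pargyline plus 0.5 μM nomifensine. Slices were exposed to agonist for 5 min at 37 °C.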

Experiment [9] addresses Neuronal acetylcholine receptor; alpha3/beta4 (Rattus norvegicus, UniProt P04757+P12392). Put plainly: Partial agonist activity at rat alpha3beta4 nAChR assessed as [3H]noradrenaline release from rat […] by beta counting. It counts as functional.
The target of experiment [10] is T2, Neuronal acetylcholine receptor; alpha4/beta2 (Rattus norvegicus). Kind of experiment: Partial agonist activity at Nicotinic acetylcholine alpha4beta2 receptor in rat striatum assessed as [3H]dopamine release by beta counting relative to nicotine. It counts as functional, tissue-based. The method, boiled down: as §1

Neuronal acetylcholine receptor; alpha3/beta4 (Rattus norvegicus, UniProt P04757+P12392), sequence (P04757 whole entry): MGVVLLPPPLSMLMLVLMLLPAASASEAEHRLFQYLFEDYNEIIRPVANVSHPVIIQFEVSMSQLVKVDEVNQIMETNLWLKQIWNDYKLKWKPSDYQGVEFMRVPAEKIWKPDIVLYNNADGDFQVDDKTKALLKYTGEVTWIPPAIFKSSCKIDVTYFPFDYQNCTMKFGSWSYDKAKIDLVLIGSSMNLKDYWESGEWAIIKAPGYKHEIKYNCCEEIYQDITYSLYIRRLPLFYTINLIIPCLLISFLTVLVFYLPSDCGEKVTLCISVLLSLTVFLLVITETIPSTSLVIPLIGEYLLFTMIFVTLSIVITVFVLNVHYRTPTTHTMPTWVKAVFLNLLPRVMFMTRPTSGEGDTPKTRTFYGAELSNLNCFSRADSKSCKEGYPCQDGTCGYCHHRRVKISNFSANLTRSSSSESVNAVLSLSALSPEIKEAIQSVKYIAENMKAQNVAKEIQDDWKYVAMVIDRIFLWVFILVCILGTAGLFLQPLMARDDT
Neuronal acetylcholine receptor; alpha3/beta4 (Rattus norvegicus, UniProt P04757+P12392), sequence (P12392 whole entry): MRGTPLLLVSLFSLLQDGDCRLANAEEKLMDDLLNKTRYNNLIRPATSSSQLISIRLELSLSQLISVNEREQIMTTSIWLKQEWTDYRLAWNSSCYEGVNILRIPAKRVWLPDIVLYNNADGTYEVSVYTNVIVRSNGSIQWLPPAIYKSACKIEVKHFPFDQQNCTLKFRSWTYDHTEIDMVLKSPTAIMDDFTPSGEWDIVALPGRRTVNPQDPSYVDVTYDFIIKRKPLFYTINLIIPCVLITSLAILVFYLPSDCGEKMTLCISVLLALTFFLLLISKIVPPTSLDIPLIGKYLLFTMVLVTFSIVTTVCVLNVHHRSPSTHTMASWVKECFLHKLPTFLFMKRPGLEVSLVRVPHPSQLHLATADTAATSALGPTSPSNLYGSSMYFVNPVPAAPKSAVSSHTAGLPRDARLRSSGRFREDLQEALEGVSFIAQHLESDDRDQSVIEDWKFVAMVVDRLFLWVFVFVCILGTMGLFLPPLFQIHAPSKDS
Neuronal acetylcholine receptor; alpha3/beta4 (Homo sapiens, UniProt P30926+P32297), sequence (P30926 whole entry): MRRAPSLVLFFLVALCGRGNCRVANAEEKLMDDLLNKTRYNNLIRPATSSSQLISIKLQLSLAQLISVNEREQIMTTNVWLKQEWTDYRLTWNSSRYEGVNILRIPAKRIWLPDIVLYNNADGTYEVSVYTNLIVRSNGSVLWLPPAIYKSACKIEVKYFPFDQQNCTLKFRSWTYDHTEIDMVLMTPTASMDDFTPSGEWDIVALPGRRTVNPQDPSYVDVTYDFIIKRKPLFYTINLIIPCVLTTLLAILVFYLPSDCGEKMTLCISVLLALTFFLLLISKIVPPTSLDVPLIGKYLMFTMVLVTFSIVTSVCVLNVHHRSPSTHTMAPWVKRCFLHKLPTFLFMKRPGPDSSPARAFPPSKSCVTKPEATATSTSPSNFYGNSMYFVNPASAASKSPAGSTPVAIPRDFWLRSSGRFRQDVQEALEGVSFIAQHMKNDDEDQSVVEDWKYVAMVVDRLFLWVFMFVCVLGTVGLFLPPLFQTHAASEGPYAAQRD
Neuronal acetylcholine receptor; alpha3/beta4 (Homo sapiens, UniProt P30926+P32297), sequence (P32297 whole entry): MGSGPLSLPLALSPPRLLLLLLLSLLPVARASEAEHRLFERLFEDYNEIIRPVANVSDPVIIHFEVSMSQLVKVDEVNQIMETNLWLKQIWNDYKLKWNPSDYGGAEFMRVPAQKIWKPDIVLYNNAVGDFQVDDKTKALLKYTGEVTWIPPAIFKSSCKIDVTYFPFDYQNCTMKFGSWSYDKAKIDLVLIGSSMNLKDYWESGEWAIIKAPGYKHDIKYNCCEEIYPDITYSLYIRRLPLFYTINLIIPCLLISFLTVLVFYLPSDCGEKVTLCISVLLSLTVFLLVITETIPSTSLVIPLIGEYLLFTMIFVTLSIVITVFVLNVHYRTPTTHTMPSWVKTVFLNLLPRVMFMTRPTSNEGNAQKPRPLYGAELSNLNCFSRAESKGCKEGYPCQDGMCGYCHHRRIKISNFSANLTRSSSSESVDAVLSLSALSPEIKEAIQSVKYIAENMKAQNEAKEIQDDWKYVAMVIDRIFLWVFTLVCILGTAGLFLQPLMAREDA

As for `CN1CCC[C@@H]1[C@@H]1COc2ccc(O)cc2O1`, the Ki in experiment [1] turned out to be 1.3 µM; in experiment [2] it was 3 µM.
Turning to `CC(C)Oc1ccc2c(c1)O[C@H]([C@@H]1CCCN1C)CO2`, the Ki is 6.1 µM in [1] and 9.3 µM in experiment [2].
The matching figures for `CN1CCC[C@H]1[C@@H]1COc2ccc(Br)cc2O1`: 22 µM and 8.1 µM.
Regarding `Cc1ccc2c(c1)O[C@H]([C@@H]1CCCN1C)CO2`, the results for the Ki in experiment [1] and in experiment [2] were 126 µM and 42 µM, respectively.
In the case of `CC(=O)c1ccc2c(c1)O[C@H]([C@@H]1CCCN1C)CO2` (racemic), the Ki in experiment [1] was 110 µM; in experiment [2] it was 97 µM.
As for `CN1CCC[C@@H]1[C@H]1COc2ccc(O)cc2O1`, the Ki in [1] turned out to be 4.5 µM; in experiment [2], 3.5 µM.
For the compound `Oc1ccc2c(c1)O[C@H]([C@H]1CCCN1)CO2`, the Ki worked out at 3 µM in [1] and 1.3 µM in [2].
For `CC(C)Oc1ccc2c(c1)O[C@@H]([C@@H]1CCCN1C)CO2` the same measures were 43 µM and 3.2 µM.
For the compound `CN1CCC[C@H]1[C@@H]1COc2ccc(-c3ccccc3)cc2O1`, the Ki in [1] turned out to be 36 µM; in experiment [2], 35 µM.
For the compound `COc1ccc2c(c1)O[C@@H]([C@@H]1CCCN1C)CO2`, the Ki stood at 26 µM in experiment [1] and 4.2 µM in experiment [2].
For the compound `Oc1ccc2c(c1)O[C@@H]([C@H]1CCCN1)CO2`, the figures for the Ki in experiment [1] and in [2] were 35 µM and 18 µM, respectively.
With `c1cnc2cc3c(cc2n1)[C@@H]1CNC[C@H]3C1` [VARENICLINE], the Efficacy in experiment [3] and in experiment [5] was 49% throughout. In experiment [4], the EC50 came out at 46 nM.
Regarding `CN1CCC[C@H]1[C@H]1COc2ccc(-c3ccccc3)cc2O1`, the Ki in experiment [1] worked out at 51 µM; in [2], 3.1 µM.
For `Cc1ccc2c(c1)O[C@@H]([C@@H]1CCCN1C)CO2` the same measures were 64 µM and 5.7 µM.
`CC(=O)c1ccc2c(c1)O[C@@H]([C@@H]1CCCN1C)CO2`: the results for the Ki in experiment [1] and in experiment [2] were 30 µM and 11.7 µM, respectively.
For `Oc1ccc2c(c1)O[C@@H]([C@@H]1CCCN1)CO2` the same measures were 53 µM and 1.2 µM.
For the compound `Oc1ccc2c(c1)O[C@H]([C@@H]1CCCN1)CO2`, the Ki in experiment [1] was determined as 33 µM; in experiment [2], 9 µM.
For `CN1CCC[C@H]1[C@H]1COc2ccc(CO)cc2O1`, the Ki in experiment [1] is 12 µM; in experiment [2], 9.5 µM.
For the compound `COc1ccc2c(c1)O[C@H]([C@@H]1CCCN1C)CO2`, the Ki in experiment [1] came to 32 µM; in experiment [2], 17 µM.
On to `CN1CCC[C@H]1[C@@H]1COc2ccc(O)cc2O1`, for which the Ki in experiment [1] came to 0.427 µM; in [2], 0.012 µM; in experiment [7] it was 310 nM. The values for the Ratio Ki in the experiment listed under Rattus norvegicus and with HEK293 were 35 and 26, respectively. In addition, in [6], the outcome was inactive. Moreover, the results for the EC50 in experiment [8] and in experiment [9] were 82 nM and 17.6 µM, respectively. In addition, in [10], the Efficacy turned out to be 51%.
For `CN1CCC[C@H]1[C@H]1COc2ccc(Br)cc2O1`, the Kd in [1] stood at 0.3 nM; in [2], 0.036 nM. Moreover, the Ki in experiment [1] stood at 22 µM; in experiment [2], 3 µM.
With `CN1CCC[C@H]1[C@H]1COc2ccc(O)cc2O1`, the figures for the Ki in experiment [1] and in [2] were 20 µM and 0.421 µM, respectively. For the same compound, the Ratio Ki in the experiment listed under Rattus norvegicus amounted to 47.
As for `CN1CCC[C@H]1[C@@H]1COc2ccc(CO)cc2O1`, the Ki in experiment [1] came to 60 µM; in [2], 51 µM.
